{"source": "paper PMC7583042", "about": "(Free radical biology & medicine, 2019)", "key": {"Rat TrxR": {"system": "Rat TrxR", "details": "ref bioassay AID 588453, cited from earlier work; for IC50: read-out: Apparent IC50 Rat TrxR"}, "SmTGR WT [1]": {"target": "T1, SmTGR WT (Schistosoma mansoni, UniProt Q962Y6)", "assay": "biochemical", "format": "biochemical"}, "[2]": {"details": "pKa of the amine named in the cell; source not stated; cited from earlier work"}, "human GR": {"target": "T2, human GR (Homo sapiens, UniProt P00390)", "T2 sequence (P00390 1-479 isoform P00390-2)": "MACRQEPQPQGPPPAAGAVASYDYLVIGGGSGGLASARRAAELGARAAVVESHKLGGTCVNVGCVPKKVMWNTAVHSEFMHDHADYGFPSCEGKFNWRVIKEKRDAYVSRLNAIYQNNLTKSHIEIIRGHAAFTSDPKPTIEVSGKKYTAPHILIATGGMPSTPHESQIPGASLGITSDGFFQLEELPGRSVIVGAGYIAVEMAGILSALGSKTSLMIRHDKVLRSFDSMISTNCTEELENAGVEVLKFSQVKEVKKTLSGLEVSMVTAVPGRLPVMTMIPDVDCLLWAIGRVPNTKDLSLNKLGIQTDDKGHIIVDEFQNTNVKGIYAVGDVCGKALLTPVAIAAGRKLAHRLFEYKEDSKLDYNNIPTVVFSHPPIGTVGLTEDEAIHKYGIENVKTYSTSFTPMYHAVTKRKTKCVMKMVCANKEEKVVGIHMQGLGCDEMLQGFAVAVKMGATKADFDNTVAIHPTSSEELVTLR", "assay": "biochemical", "format": "biochemical", "details": "for Apparent IC50 Human GR: 15 min preincubation with NADPH; for inhibition of Human GR @ 2 mM: 2 mM compound"}, "Adult S. mansoni": {"system": "Adult S. mansoni", "assay": "Ex vivo cultured adult worm survival", "format": "cell-based, Schistosoma mansoni", "details": "ex vivo culture", "in_short": "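Adult worms were isolated from infected mice and held 24 h in RPMI with 10% fetal calf serum, 10 mM glutamine and 1× penicillin/streptomycin. Test compound was then added to the medium at 10 or 50 μM. Worms were observed daily and scored dead when no movement was seen after several minutes' observation. Percentage dead is reported at 144 h.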"}, "[3]": {"system": "human glutathione S-transferase Ω−1 (GSTO1)", "details": "ref bioassay AID 66188991; cited from earlier work"}, "[4]": {"assay": "oQM-thiol adduct formation with Cys and GSH followed by RP-HPLC/MS", "format": "physicochemical", "details": "pH 7.4, ambient temperature", "in_short": "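Test compound (1 mM) was incubated alone or with 1 mM Cys and GSH in 5 mM sodium phosphate, pH 7.4 (also pH 8.3), at ambient temperature. Aliquots were injected at time intervals onto C18 RP-HPLC, eluting with a 0–100% acetonitrile gradient in 0.1% formic acid. Peaks were identified by ESI-MS and CID MS/MS (−4.0 kV, m/z 125–2,000, 260 °C capillary).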"}, "SmTGR-E330A/D334A [5]": {"target": "T3, SmTGR-E330A/D334A (Schistosoma mansoni, UniProt Q962Y6, D334A/E330A)", "assay": "Time dependent inactivation of SmTGR-E330A/D334A", "format": "biochemical", "details": "global fitting of time dependent inactivation"}, "SmTGR WT [6]": {"system": "SmTGR WT", "format": "biochemical, Schistosoma mansoni"}, "SmTGR WT [7]": {"target": "SmTGR WT (Schistosoma mansoni, UniProt Q962Y6, X597U)", "format": "biochemical", "details": "global fitting of time dependent inactivation"}, "SmTGR-U597C [8]": {"target": "SmTGR-U597C (Schistosoma mansoni, UniProt Q962Y6)", "assay": "biochemical"}, "SmTGR-U597C [9]": {"system": "SmTGR-U597C", "assay": "biochemical", "details": "15 min"}, "SmTGR WT [10]": {"target": "T1, SmTGR WT", "assay": "NADPH oxidase activity of inhibited enzyme", "format": "biochemical", "details": "50 μM inhibitor, 30 min, pyrogallol red"}, "SmTGR-E330A/D334A [11]": {"target": "T3, SmTGR-E330A/D334A", "assay": "SmTGR-E330A/D334A mutant inhibition, DTNB assay", "format": "biochemical"}, "Larval S. mansoni": {"system": "Larval S. mansoni", "assay": "Ex vivo cultured larval worm survival", "format": "cell-based, Schistosoma mansoni", "details": "ex vivo culture", "in_short": "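Schistosomula were made by mechanical transformation of cercariae shed from infected Biomphalaria glabrata, then isolated on a Percoll gradient. They were cultured 24 h in M-199 with 10% fetal calf serum before test compound was added at 10 μM. Daily observation scored larvae dead when motionless for several minutes. Percentage dead is reported at 120 h.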"}, "[12]": {"details": "read-out: Apparent IC50 TGR, 15 min preincubation, NADPH present"}, "[13]": {"details": "read-out: IC50 (Table 2), SmTGR value repeated in Table 2"}}, "note": "Where “and” joins values, the source holds several entries; their conditions need not be identical. Equal values may be shown once. Entries after “also recorded” stand apart in the source; their conditions may differ. Read-outs that look alike come from different tables or passages of the source.", "data": [{"smiles": "Oc1ccc2ccccc2c1CN1CCCCC1", "note": "[Compound 7]", "values": [{"measurement": "Apparent IC50 Rat TrxR", "setting": "Rat TrxR", "value": "inactive"}, {"measurement": "IC50", "setting": "SmTGR WT [1]; [12]", "value": "57.6 ± 4.57", "unit": "µM"}, {"measurement": "pka of the leaving group upon oQM formation", "setting": "[2]", "value": "11.2 (piperidine)"}, {"measurement": "Apparent IC50 Human GR", "setting": "human GR", "value": "inactive"}]}, {"smiles": "Oc1ccc2ccccc2c1CN1CCCC1", "note": "[Compound 6]", "values": [{"measurement": "Adult S. mansoni (144 h) 50 μM, worms dead", "setting": "Adult S. mansoni", "value": 0, "unit": "% dead"}, {"measurement": "Apparent IC50 Rat TrxR", "setting": "Rat TrxR", "value": "inactive"}, {"measurement": "IC50", "setting": "SmTGR WT [1]; [12]", "value": "28.8 ± 5.37", "unit": "µM"}, {"measurement": "pka of the leaving group upon oQM formation", "setting": "[2]", "value": "11.2 (pyrolidine)"}, {"measurement": "Apparent IC50 Human GR", "setting": "human GR", "value": "inactive"}, {"measurement": "Apparent IC50 GSTO1", "setting": "[3]", "value": "inactive"}]}, {"smiles": "CN(C)Cc1c(O)ccc2ccccc12", "note": "[Compound 4, 1-[(Dimethylamino)methyl]-2-naphthol]", "values": [{"measurement": "Adult S. mansoni (144 h) 10 μM, worms dead", "setting": "Adult S. mansoni", "value": 0, "unit": "% dead"}, {"measurement": "time to generate comparable amounts of oQM-thiol adduct", "setting": "[4]", "value": 24, "unit": "h"}, {"measurement": "IC50", "setting": "Rat TrxR", "value": "31 µM and 31.6 µM"}, {"measurement": "second order rate constant for inhibition of SmTGR E330/D334", "setting": "SmTGR-E330A/D334A [5]", "value": 14.7, "unit": "M⁻¹ s⁻¹"}, {"measurement": "IC50", "setting": "SmTGR WT [1]", "value": "11.2 ± 1.9", "unit": "µM"}, {"measurement": "inhibition of SmTGR WT at pH 6.4", "setting": "SmTGR WT [1]; pH 6.4, data not shown", "value": "low micromolar range"}, {"measurement": "pka of the leaving group upon oQM formation", "setting": "[2]", "value": "11 (dimethylamine)"}, {"measurement": "IC50", "setting": "human GR", "value": 1830, "unit": "µM"}, {"measurement": "difference in inhibition rate between WT and E330A/D334A", "setting": "SmTGR WT [6]; compound at 2 μM", "value": "about 360 fold"}, {"measurement": "WT inhibited faster than E330A/D334A", "setting": "SmTGR WT [6]; compound at 20 μM", "value": 3, "unit": "times"}, {"measurement": "second order rate constant for inhibition of SmTGR WT", "setting": "SmTGR WT [7]", "value": 45.8, "unit": "M⁻¹ s⁻¹"}, {"measurement": "IC50", "setting": "SmTGR-U597C [8]", "value": 2000, "unit": "µM"}, {"measurement": "fold higher apparent IC50 for SmTGR-U597C than for WT", "setting": "SmTGR-U597C [9]", "value": 200, "unit": "fold"}, {"measurement": "induction of NADPH oxidase activity in the inhibited WT enzyme", "setting": "SmTGR WT [10]", "value": "able to induce"}, {"measurement": "IC50", "setting": "SmTGR-E330A/D334A [11]", "value": "44 ± 4.9", "unit": "µM"}, {"measurement": "fold higher inhibitor concentration needed for E330A/D334A than for WT", "setting": "SmTGR-E330A/D334A [11]; same degree of inhibition", "value": 4, "unit": "fold"}, {"measurement": "Apparent IC50 GSTO1", "setting": "[3]", "value": "not detected; also recorded: inactive"}]}, {"smiles": "CN(Cc1ccccc1)Cc1c(O)ccc2ccccc12", "note": "[Compound 3]", "values": [{"measurement": "Adult S. mansoni (144 h) 10 μM, worms dead", "setting": "Adult S. mansoni", "value": 0, "unit": "% dead"}, {"measurement": "Adult S. mansoni (144 h) 50 μM, worms dead", "setting": "Adult S. mansoni", "value": 24, "unit": "% dead"}, {"measurement": "Larval S. mansoni (120 h) 10 μM, worms dead", "setting": "Larval S. mansoni", "value": 19, "unit": "% dead"}, {"measurement": "Apparent IC50 Rat TrxR", "setting": "Rat TrxR", "value": "inactive"}, {"measurement": "IC50", "setting": "SmTGR WT [1]; [12]", "value": "0.84 ± 0.03", "unit": "µM"}, {"measurement": "IC50", "setting": "SmTGR WT [1]; [13]", "value": "0.84 ± 0.03", "unit": "µM"}, {"measurement": "inhibition of Human GR @ 2 mM", "setting": "human GR", "value": 20, "unit": "% inhibition @ 2 mM"}, {"measurement": "Apparent IC50 GSTO1", "setting": "[3]", "value": "inactive"}]}, {"smiles": "Oc1ccc2ccccc2c1CN1CCOCC1", "note": "[Compound 1, 1-(Morpholin-4-ylmethyl)-2-naphthol]", "values": [{"measurement": "Adult S. mansoni (144 h) 10 μM, worms dead", "setting": "Adult S. mansoni", "value": 8, "unit": "% dead"}, {"measurement": "Adult S. mansoni (144 h) 50 μM, worms dead", "setting": "Adult S. mansoni", "value": 13, "unit": "% dead"}, {"measurement": "time to generate comparable amounts of oQM-thiol adduct", "setting": "[4]", "value": 1, "unit": "h"}, {"measurement": "IC50", "setting": "Rat TrxR", "value": 10, "unit": "µM"}, {"measurement": "second order rate constant for inhibition of SmTGR E330/D334", "setting": "SmTGR-E330A/D334A [5]", "value": 1300, "unit": "M⁻¹ s⁻¹"}, {"measurement": "IC50", "setting": "SmTGR WT [1]", "value": "0.61 ± 0.09", "unit": "µM"}, {"measurement": "pka of the leaving group upon oQM formation", "setting": "[2]", "value": "8.3 (morpholine)"}, {"measurement": "IC50", "setting": "human GR", "value": "71 ± 11.7", "unit": "µM"}, {"measurement": "second order rate constant for inhibition of SmTGR WT", "setting": "SmTGR WT [7]", "value": 1830, "unit": "M⁻¹ s⁻¹"}, {"measurement": "IC50", "setting": "SmTGR-U597C [8]", "value": 100, "unit": "µM"}, {"measurement": "fold higher apparent IC50 for SmTGR-U597C than for WT", "setting": "SmTGR-U597C [9]", "value": 200, "unit": "fold"}, {"measurement": "Apparent IC50 GSTO1", "setting": "[3]", "value": "not detected; also recorded: inactive"}]}, {"smiles": "Oc1ccc2ccccc2c1CN1CC=C(c2ccccc2)CC1", "note": "[Compound 5]", "values": [{"measurement": "Apparent IC50 Rat TrxR", "setting": "Rat TrxR", "value": "inactive"}, {"measurement": "IC50", "setting": "SmTGR WT [1]; [12]", "value": "11.9 ± 3.57", "unit": "µM"}, {"measurement": "Apparent IC50 Human GR", "setting": "human GR", "value": "inactive"}, {"measurement": "Apparent IC50 GSTO1", "setting": "[3]", "value": "inactive"}]}, {"smiles": "CCOC(=O)N1CCN(Cc2c(O)ccc3ccccc23)CC1", "note": "[Compound 2]", "values": [{"measurement": "Adult S. mansoni (144 h) 50 μM, worms dead", "setting": "Adult S. mansoni", "value": 5, "unit": "% dead"}, {"measurement": "IC50", "setting": "Rat TrxR", "value": 12.6, "unit": "µM"}, {"measurement": "IC50", "setting": "SmTGR WT [1]; [12]", "value": "0.65 ± 0.12", "unit": "µM"}, {"measurement": "IC50", "setting": "SmTGR WT [1]; [13]", "value": "0.65 ± 0.12", "unit": "µM"}, {"measurement": "inhibition of Human GR @ 2 mM", "setting": "human GR", "value": 35, "unit": "% inhibition @ 2 mM"}, {"measurement": "Apparent IC50 GSTO1", "setting": "[3]", "value": "inactive"}]}]}
